{
  "source": "ChEMBL document CHEMBL3864187",
  "about": "“Discovery and Characterization of a Peptoid with Antifungal Activity against Cryptococcus neoformans” (ACS Med Chem Lett, 2016)",
  "key": {"[1]": {"experiment": "Cytotoxicity against human HPL1A cells at 6.3 ug/ml measured after 48 hrs by MTT assay", "assay_type": "toxicity, cell-based", "outline": "(§1)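 Cells were exposed to peptoid across 800 to 3.1 μg/mL. IC50 is defined as the concentration giving 50% growth inhibition. Cytotoxicity was also scored at 6.3 μg/mL within this range.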"}, "[2]": {"experiment": "Antifungal activity against Cryptococcus neoformans serotype D clinical isolate AD 12-27 after 72 hrs by PrestoBlue staining based broth dilution method", "assay_type": "functional, Cryptococcus deneoformans", "outline": "(§2)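 Standard broth dilution MIC assay run in triplicate samples with 72 h incubation. The MIC is the lowest concentration inhibiting growth. An IC50 (50% inhibitory concentration) is also derived from the same assay.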"}, "[3]": {"experiment": "Selectivity index, ratio of IC50 for human HepG2 cells to MIC for Cryptococcus neoformans serotype A H99S", "outline": "(§3)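 Mammalian toxicity tested at 800 to 3.1 μg/mL. IC50 (50% growth inhibition) was measured in NIH/3T3, HepG2 and HPL1A cells, and HC10 (10% lysis) in human erythrocytes. Each value was divided by the broth-dilution MIC against H99S.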"}, "[4]": {"experiment": "Cytotoxicity against human HepG2 cells at 6.3 ug/ml measured after 48 hrs by MTT assay", "assay_type": "toxicity, cell-based", "details": "hepg2, 48 h", "outline": "as §1"}, "[5]": {"experiment": "Metabolic stability in human serum assessed as compound degradation at 0.1 mg/mL measured after 48 hrs by RP-HPLC analysis", "assay_type": "ADME"}, "[6]": {"experiment": "Antifungal activity against Cryptococcus neoformans serotype A H99S assessed as inhibition of colony growth measured after 72 hrs by PrestoBlue staining based broth dilution method", "assay_type": "functional, Cryptococcus neoformans var. grubii H99S", "details": "for MIC: Cryptococcus neoformans var. grubii H99S", "outline": "(§4)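 Standard broth dilution of the synthesized, HPLC-purified peptoid against C. neoformans in a triplicate-sample format with 72 h incubation; MIC is the lowest concentration that inhibits growth.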"}, "[7]": {"experiment": "Cytotoxicity against human erythrocytes assessed as hemolysis measured after 1 hr by spectrophotometric method", "assay_type": "toxicity, cell-based", "details": "erythrocyte", "outline": "(§5)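 Human erythrocytes were exposed to peptoid across 800 to 3.1 μg/mL. HC10 is defined as the concentration lysing 10% of erythrocytes. Lysis was also scored at 6.3 μg/mL.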"}, "[8]": {"experiment": "Hemolytic activity against human erythrocytes at 6.3 ug/ml measured after 1 hr by spectrophotometric method", "assay_type": "cell-based", "details": "erythrocyte", "outline": "as §5"}, "[9]": {"experiment": "Selectivity index, ratio of IC50 for human HPL1A cells to MIC for Cryptococcus neoformans serotype A H99S", "outline": "as §3"}, "[10]": {"experiment": "Cytotoxicity against human HPL1A cells measured after 48 hrs by MTT assay", "assay_type": "toxicity, cell-based", "outline": "as §1"}, "Mus musculus": {"species": "Mus musculus", "experiment": "Cytotoxicity against mouse NIH/3T3 cells at 6.3 ug/ml measured after 48 hrs by MTT assay", "assay_type": "toxicity, cell-based", "details": "nih3t3, 48 h", "outline": "as §1"}, "[11]": {"experiment": "Cytotoxicity against human HepG2 cells measured after 48 hrs by MTT assay", "assay_type": "toxicity, cell-based", "outline": "as §1"}, "Cryptococcus neoformans [12]": {"test_system": "Cryptococcus neoformans", "experiment": "Fungicidal activity against Cryptococcus neoformans serotype A H99S at =>6.3 ug/mL measured after 72 hrs by broth dilution method", "assay_type": "functional", "details": "Cryptococcus neoformans var. grubii H99S", "outline": "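Broth MIC assay over a range of peptoid concentrations with 72 h incubation. Triplicate wells are pooled, washed with PBS to remove drug and spotted onto YPD agar. Fungicidal activity means no colony regrowth; recovery of colonies means fungistatic only.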"}, "[13]": {"experiment": "Selectivity index, ratio of IC50 for mouse NIH/3T3 cells to MIC for Cryptococcus neoformans serotype A H99S", "outline": "as §3"}, "[14]": {"experiment": "Cytotoxicity against mouse NIH/3T3 cells measured after 48 hrs by MTT assay", "assay_type": "toxicity, NIH3T3", "outline": "as §1"}, "[15]": {"experiment": "Antifungal activity against Cryptococcus neoformans serotype D clinical isolate AD 12-30 after 72 hrs by PrestoBlue staining based broth dilution method", "assay_type": "functional, Cryptococcus deneoformans", "outline": "as §2"}, "[16]": {"experiment": "Antifungal activity against Cryptococcus neoformans serotype D ATCC 24067 after 72 hrs by PrestoBlue staining based broth dilution method", "assay_type": "functional, Cryptococcus deneoformans", "outline": "as §4"}, "Cryptococcus neoformans [17]": {"test_system": "Cryptococcus neoformans", "experiment": "Antifungal activity against Cryptococcus neoformans serotype A clinical isolate B18 after 72 hrs by PrestoBlue staining based broth dilution method", "assay_type": "functional", "details": "isolate B18, 72 h", "outline": "as §2"}, "Cryptococcus neoformans [18]": {"test_system": "Cryptococcus neoformans", "experiment": "Antifungal activity against Cryptococcus neoformans serotype A clinical isolate B24 after 72 hrs by PrestoBlue staining based broth dilution method", "assay_type": "functional", "details": "isolate B24, 72 h", "outline": "as §2"}, "[19]": {"experiment": "Selectivity index, ratio of HC10 for human erythrocytes to MIC for Cryptococcus neoformans serotype A H99S", "outline": "as §3"}},
  "note": "Calls of active or inactive are those of the source. Where a SMILES comes first, the peptide text is derived from it. [ ]: non-standard residue; d: D form. NFurfurylGly = O=C(O)CNCc1ccco1; Gly(N(CH2)3NH2) = NCCCNCC(=O)O; Nphe = O=C(O)CNCc1ccccc1",
  "data": [
    {"molecule": "CCCCCCCCCCCCCNCC(=O)N(CCCCN)CC(=O)N(CC(N)=O)Cc1ccco1", "values": [
      {"measurement": "Activity", "setting": "[1]", "result": "Non-Toxic"},
      {"measurement": "IC50", "setting": "[2]", "result": 4, "unit": "µg/mL"},
      {"measurement": "MIC", "setting": "[2]; Cryptococcus deneoformans", "result": 25, "unit": "µg/mL"},
      {"measurement": "Selectivity Index", "setting": "[3]", "result": 9},
      {"measurement": "Activity", "setting": "[4]", "result": "Non-Toxic"},
      {"measurement": "Stability", "setting": "[5]", "result": "Stable"},
      {"measurement": "IC50", "setting": "[6]", "result": 0.68, "unit": "µg/mL"},
      {"measurement": "MIC", "setting": "[6]", "result": 6.3, "unit": "µg/mL"},
      {"measurement": "HC10", "setting": "[7]", "result": 68.7, "unit": "µg/mL"},
      {"measurement": "Activity", "setting": "[8]", "result": "Non-Toxic"},
      {"measurement": "Selectivity Index", "setting": "[9]", "result": 6},
      {"measurement": "IC50 at 48 h", "setting": "[10]", "result": 36.3, "unit": "µg/mL"},
      {"measurement": "Activity", "setting": "Mus musculus", "result": "Non-Toxic"},
      {"measurement": "IC50 at 48 h", "setting": "[11]", "result": "43.6 to 56.2", "unit": "µg/mL"},
      {"measurement": "Activity", "setting": "Cryptococcus neoformans [12]", "result": "Active"},
      {"measurement": "Selectivity Index", "setting": "[13]", "result": 8},
      {"measurement": "IC50 at 48 h", "setting": "[14]", "result": "48.6 to 50.3", "unit": "µg/mL"},
      {"measurement": "IC50", "setting": "[15]", "result": 6.9, "unit": "µg/mL"},
      {"measurement": "MIC", "setting": "[15]; Cryptococcus deneoformans", "result": 25, "unit": "µg/mL"},
      {"measurement": "IC50", "setting": "[16]", "result": 3.9, "unit": "µg/mL"},
      {"measurement": "MIC", "setting": "[16]; Cryptococcus deneoformans", "result": 6.3, "unit": "µg/mL"},
      {"measurement": "IC50", "setting": "Cryptococcus neoformans [17]", "result": 12.2, "unit": "µg/mL"},
      {"measurement": "MIC", "setting": "Cryptococcus neoformans [17]", "result": 25, "unit": "µg/mL"},
      {"measurement": "IC50", "setting": "Cryptococcus neoformans [18]", "result": 10.7, "unit": "µg/mL"},
      {"measurement": "MIC", "setting": "Cryptococcus neoformans [18]", "result": 12.5, "unit": "µg/mL"},
      {"measurement": "Selectivity Index", "setting": "[19]", "result": 11}
    ]},
    {"molecule": "NCCCN(CC(=O)N(CC(=O)N(CC(N)=O)Cc1ccco1)Cc1ccccc1)C(=O)CN(Cc1ccccc1)C(=O)CNCc1ccccc1", "note": "(H-[Nphe][Nphe][Gly(N(CH2)3NH2)][Nphe][NFurfurylGly]-NH2)", "values": [
      {"measurement": "MIC", "setting": "[6]", "result": "> 200", "unit": "µg/mL"}
    ]}
  ]
}
